Results on 10 compounds are retold here after ChEMBL document CHEMBL1671806, “New imidazolidinedione derivatives as antimalarial agents” (Bioorg Med Chem, 2011).

Usually IC50 stands for the concentration that inhibits the measured activity by half. As a reminder, the half-life is how long it takes for the measured level to halve.

The subject of data set [1] is Plasmodium falciparum. Briefly: Antimicrobial activity against Plasmodium falciparum D6 by microdilution method. It is filed as functional, organism-based.
The subject of data set [2] is Plasmodium falciparum. Briefly: Antimicrobial activity against Plasmodium falciparum TM91C235 by microdilution method. It is filed as functional, organism-based.
Data set [3] relates to Plasmodium falciparum. Briefly: Antimicrobial activity against Plasmodium falciparum W2 by microdilution method. It is filed as functional, organism-based. A general note: In broth dilution the organism is exposed to a series of concentrations in liquid medium.
The test system of data set [4] is Plasmodium berghei. Description: Antiplasmodial activity against Plasmodium berghei sporozoites infected in orally dosed mouse administered for three consecutive days one day before infection. It is filed as functional. The following applies: po, 24 h, read-out: MED. In short, it runs like this:
(§1)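 Mice were inoculated with P. berghei sporozoites. For oral dosing, compounds were ground and suspended in hydroxyethylcellulose plus Tween 80; for sc dosing, they were suspended in peanut oil. Doses were given once daily on three consecutive days: the day before, 4 h before, and the day after inoculation. Several dose levels were used, up to 320 mg/kg/day. Cure was scored.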

Data set [5] can be described thus: Toxicity in Plasmodium berghei sporozoites infected orally dosed mouse administered for three consecutive days one day before infection. It is filed as organism-based. The following applies: in vivo, po. In short, it runs like this: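 Mice received P. berghei sporozoites. Each compound was ground and suspended in hydroxyethylcellulose plus Tween 80, then given orally at several dose levels up to 320 mg/kg/day. Dosing was once daily for three consecutive days: the day before, 4 h before, and the day after sporozoite inoculation.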

In data set [6] the test system is Plasmodium berghei. Briefly: Antiplasmodial activity against Plasmodium berghei sporozoites infected in orally dosed mouse assessed as cure from infection 160 mg/kg/day, po administered for three consecutive days before infection measured after at day 31. It is filed as functional, organism-based. In short, it runs like this: as §1
The species named for the next data set is Mus musculus. Briefly: Metabolic stability in mouse liver microsome by LC-MS/MS method. The following applies: liver microsomes.
The species named for a further data set is Homo sapiens. Description: Metabolic stability in human liver microsome by LC-MS/MS method. The following applies: liver microsomes. Background: Liver microsomes are vesicles of endoplasmic reticulum, rich in cytochrome P450 enzymes.
Setting [7] is: Plasmodium falciparum, D6, read-out: IC50.
Setting [8] is: Plasmodium falciparum, TM91C235, read-out: IC50.
[9] abbreviates: Plasmodium falciparum, W2, read-out: IC50.

≈ marks a conversion by molar mass, not a printed value. Calls of active or inactive are those of the source. The calls are words filed in the database; no cut-off is given here. Where only a bound is given, the exact number is not on record here.

In the case of `CC(C)N1C(=O)C(=O)N=C1/N=C(\NCC(C)(C)C)Nc1ccc(Cl)c(Cl)c1`, the IC50 worked out at 1.1 µg/mL (≈ 2.67 µM) with Plasmodium falciparum [1]; 1.1 µg/mL (≈ 2.67 µM) with Plasmodium falciparum [1] (setting [7]); 0.95 µg/mL (≈ 2.3 µM) in the data set with Plasmodium falciparum [2]; 0.95 µg/mL (≈ 2.3 µM) with Plasmodium falciparum [2] (setting [8]); 0.37 µg/mL (≈ 0.897 µM) in the data set with Plasmodium falciparum [3]; 0.37 µg/mL (≈ 0.897 µM) in the data set with Plasmodium falciparum [3] (setting [9]). Further, the minimal effective dose in the data set on Plasmodium berghei [4] amounted to 160 mg/kg/day. This compound yielded an MTD at 3 days in data set [5] of no less than 320 mg/kg/day. Besides, the result in the data set on Plasmodium berghei [6] was Active. In addition, the half-life in the data set listed under Mus musculus and in the data set filed under Homo sapiens was greater than 1 h each time.
As to `CC(C)N1C(=O)C(=O)N=C1/N=C(/Nc1ccc(Cl)c(Cl)c1)NC1C2CC3CC(C2)CC1C3` (stereo not drawn), the IC50 in the data set on Plasmodium falciparum [1] was 0.81 µg/mL (≈ 1.7 µM); with Plasmodium falciparum [1] (setting [7]), 0.81 µg/mL (≈ 1.7 µM); in the data set on Plasmodium falciparum [2] it was 2.07 µg/mL (≈ 4.35 µM); with Plasmodium falciparum [2] (setting [8]), 2.07 µg/mL (≈ 4.35 µM); with Plasmodium falciparum [3] it was 2.68 µg/mL (≈ 5.63 µM); in the data set on Plasmodium falciparum [3] (setting [9]) it was 2.68 µg/mL (≈ 5.63 µM). The minimal effective dose with Plasmodium berghei [4] was greater than 320 mg/kg/day. The compound also yielded an MTD at 3 days in data set [5] of no less than 320 mg/kg/day. In addition, the half-life was 0.124 h in the data set listed under Mus musculus and 0.093 h in the data set filed under Homo sapiens.
Regarding `CCN(CC)CCN/C(=N\C1=NC(=O)C(=O)N1C(C)C)Nc1ccc(Cl)c(Cl)c1`, the half-maximal inhibitory concentration (IC50) in the data set with Plasmodium falciparum [1] (setting [7]), with Plasmodium falciparum [2] (setting [8]) and in the data set on Plasmodium falciparum [3] (setting [9]) was greater than 5 µg/mL in each case. Besides, the minimal effective dose in the data set on Plasmodium berghei [4] was greater than 160 mg/kg/day. Also, in data set [5], the MTD at 3 days is no less than 160 mg/kg/day. Besides, the figures for the half-life in the data set filed under Mus musculus and in the data set listed under Homo sapiens were 0.294 h and 0.525 h, respectively.
Regarding `C=CCON/C(=N\C1=NC(=O)C(=O)N1C(C)C)Nc1ccc(Cl)c(Cl)c1`, the IC50 in the data set on Plasmodium falciparum [1] was 8.5 µg/mL (≈ 21.3 µM); in the data set on Plasmodium falciparum [1] (setting [7]), 8.5 µg/mL (≈ 21.3 µM); in the data set on Plasmodium falciparum [2] (setting [8]), greater than 15 µg/mL; with Plasmodium falciparum [3], 6.7 µg/mL (≈ 16.8 µM); in the data set on Plasmodium falciparum [3] (setting [9]), 6.7 µg/mL (≈ 16.8 µM). Besides, the minimal effective dose with Plasmodium berghei [4] was 160 mg/kg/day. In data set [5], this compound came in with an MTD at 3 days of 120 mg/kg/day. Also, in the data set on Plasmodium berghei [6], the result was Active. Besides, the half-life in the data set listed under Mus musculus and in the data set filed under Homo sapiens was greater than 1 h in each case.
On to `CC(C)N1C(=O)C(=O)N=C1/N=C(/Nc1ccc(Cl)c(Cl)c1)NC(C)(C)C`, for which the IC50 with Plasmodium falciparum [1] is 0.72 µg/mL (≈ 1.81 µM); with Plasmodium falciparum [1] (setting [7]), 0.72 µg/mL (≈ 1.81 µM); in the data set on Plasmodium falciparum [2], 1.36 µg/mL (≈ 3.41 µM); in the data set on Plasmodium falciparum [2] (setting [8]), 1.36 µg/mL (≈ 3.41 µM); with Plasmodium falciparum [3] it was 1.15 µg/mL (≈ 2.89 µM); in the data set with Plasmodium falciparum [3] (setting [9]) it was 1.15 µg/mL (≈ 2.89 µM). Also, in the data set with Plasmodium berghei [4], the minimal effective dose is greater than 320 mg/kg/day. The same compound registered an MTD at 3 days in data set [5] of no less than 320 mg/kg/day. Besides, the half-life in the data set filed under Mus musculus and in the data set filed under Homo sapiens was greater than 1 h throughout.
For the compound `CC(C)N1C(=O)C(=O)N=C1/N=C(\NCCCCCCNC(=O)OC(C)(C)C)Nc1ccc(Cl)c(Cl)c1`, the half-maximal inhibitory concentration (IC50) was greater than 5 µg/mL in the data set with Plasmodium falciparum [1] (setting [7]), greater than 5 µg/mL in the data set on Plasmodium falciparum [2] (setting [8]), 1.46 µg/mL (≈ 2.7 µM) in the data set on Plasmodium falciparum [3] and 1.46 µg/mL (≈ 2.7 µM) with Plasmodium falciparum [3] (setting [9]). In addition, the minimal effective dose with Plasmodium berghei [4] was greater than 160 mg/kg/day. Also, the MTD at 3 days in data set [5] was no less than 160 mg/kg/day. Also, the half-life in the data set listed under Mus musculus stood at 0.182 h; in the data set filed under Homo sapiens, 0.208 h.
In the case of `CN/C(=N\C1=NC(=O)C(=O)N1C(C)C)Nc1ccc(Cl)c(Cl)c1`, the IC50 in the data set with Plasmodium falciparum [1] (setting [7]), with Plasmodium falciparum [2] (setting [8]) and in the data set on Plasmodium falciparum [3] (setting [9]) was greater than 5 µg/mL throughout. The minimal effective dose in the data set with Plasmodium berghei [4] is greater than 320 mg/kg/day. The compound further showed an MTD at 3 days in data set [5] of no less than 320 mg/kg/day. For the same compound, the half-life in the data set listed under Mus musculus and in the data set filed under Homo sapiens was greater than 1 h in each case.
For the compound `CC(C)N1C(=O)C(=O)N=C1/N=C(\NCCCN(C)C)Nc1ccc(Cl)c(Cl)c1`, the IC50 in the data set with Plasmodium falciparum [1] (setting [7]), with Plasmodium falciparum [2] (setting [8]) and in the data set on Plasmodium falciparum [3] (setting [9]) was greater than 5 µg/mL in each case. Also, the minimal effective dose in the data set on Plasmodium berghei [4] is greater than 160 mg/kg/day. The compound further showed an MTD at 3 days in data set [5] of no less than 160 mg/kg/day. Moreover, the half-life in the data set filed under Mus musculus and in the data set filed under Homo sapiens was greater than 1 h throughout.
As to `CCON/C(=N\C1=NC(=O)C(=O)N1C(C)C)Nc1ccc(Cl)c(Cl)c1`, the IC50 with Plasmodium falciparum [1] (setting [7]), with Plasmodium falciparum [2] (setting [8]) and with Plasmodium falciparum [3] (setting [9]) was greater than 5 µg/mL each time. Moreover, in the data set with Plasmodium berghei [4], the minimal effective dose was found to be 160 mg/kg/day. In data set [5], the MTD at 3 days was less than 40 mg/kg/day. Besides, the outcome with Plasmodium berghei [6] was Active. Moreover, the half-life in the data set listed under Mus musculus and in the data set listed under Homo sapiens was greater than 1 h each time.
As for `CC(C)N1C(=O)C(=O)N=C1/N=C(\NOC(C)(C)C)Nc1ccc(Cl)c(Cl)c1`, the IC50 is 2.75 µg/mL (≈ 6.64 µM) with Plasmodium falciparum [1]; 2.75 µg/mL (≈ 6.64 µM) in the data set on Plasmodium falciparum [1] (setting [7]); 3.36 µg/mL (≈ 8.11 µM) in the data set on Plasmodium falciparum [2]; 3.36 µg/mL (≈ 8.11 µM) in the data set with Plasmodium falciparum [2] (setting [8]); 1.14 µg/mL (≈ 2.75 µM) in the data set on Plasmodium falciparum [3]; 1.14 µg/mL (≈ 2.75 µM) in the data set on Plasmodium falciparum [3] (setting [9]). The minimal effective dose with Plasmodium berghei [4] is greater than 160 mg/kg/day. The compound further gave an MTD at 3 days in data set [5] of no less than 160 mg/kg/day. For the same compound, the half-life in the data set filed under Mus musculus and in the data set listed under Homo sapiens was greater than 1 h throughout.
